“And” between values parts separate entries of the source, which are not always exact repeats. Equal entries are not always repeated.
Columns and labels:
P388 [1] = assay: Compound was evaluated in vivo for antitumor activity after intraperitoneal administration against P388/L-PAM(12 for median day of death at an optimal dose of 1 mg/kg/injection; format: functional, Mus musculus
P388 [2] = assay: Compound was evaluated in vivo for antitumor activity after intraperitoneal administration against P388/L-PAM(12 for mortality range at an optimal dose of 5 mg/kg/injection; format: functional, Mus musculus
P388 [3] = assay: Compound was evaluated in vivo for antitumor activity after intraperitoneal administration against P388/L-PAM(12) for tumor free survivors at an optimal dose of 1 mg/kg/injection; format: functional, Mus musculus
P388 [4] = assay: Compound was evaluated in vivo for antitumor activity after intraperitoneal administration against P388 (1303) for median day of death at an optimal dose of 5 mg/kg/injection; format: functional, Mus musculus
P388 [5] = assay: Compound was evaluated in vivo for antitumor activity after intraperitoneal administration against P388 (1303) for change in body weight at an optimal dose of 5 mg/kg/injection; format: functional, Mus musculus
P388 [6] = assay: Compound was evaluated in vivo for antitumor activity after intraperitoneal administration against P388 (1303) for % increase in life span at an optimal dose of 5 mg/kg/injection; format: functional; conditions: Mus musculus, P388, ip
P388 [7] = assay: (§1) Compound was evaluated in vivo for antitumor activity after intraperitoneal administration against P388/L-PAM(14) for mortality range at an optimal dose of 5 mg/kg/injection; format: functional, Mus musculus
P388 [8] = assay: (§2) Compound was evaluated in vivo for antitumor activity after intraperitoneal administration against P388/L-PAM(14) for % increase in life span at an optimal dose of 5 mg/kg/injection; format: functional; conditions: Mus musculus, P388, ip
P388 [9] = assay: Compound was evaluated in vivo for antitumor activity after intraperitoneal administration against P388/L-PAM(14) for median day of death at an optimal dose of 5 mg/kg/injection; format: functional, Mus musculus
P388 [10] = assay: Compound was evaluated in vivo for antitumor activity after intraperitoneal administration against P388/L-PAM(12 for change in body weight at an optimal dose of 1 mg/kg/injection; format: functional, Mus musculus
P388 [11] = assay: Compound was evaluated in vivo for antitumor activity after intraperitoneal administration against P388/L-PAM(12) for % increase in life span at an optimal dose of 1 mg/kg/injection; format: functional; conditions: Mus musculus, P388, ip
P388 [12] = assay: (§3) Compound was evaluated in vivo for antitumor activity after intraperitoneal administration against P388/L-PAM(14) for tumor free survivors at an optimal dose of 5 mg/kg/injection; format: functional, Mus musculus
P388 [13] = assay: Compound was evaluated in vivo for antitumor activity after intraperitoneal administration against P388 (1303) for mortality range at an optimal dose of 5 mg/kg/injection; format: functional, Mus musculus
P388 [14] = assay: Compound was evaluated in vivo for antitumor activity after intraperitoneal administration against P388/L-PAM(12) for total dose at an optimal dose of 5 mg/kg/injection; format: functional, Mus musculus
P388 [15] = assay: Compound was evaluated in vivo for antitumor activity after intraperitoneal administration against P388 (1303) for tumor free survivors at an optimal dose of 5 mg/kg/injection; format: functional, Mus musculus
P388 [16] = assay: Compound was evaluated in vivo for antitumor activity after intraperitoneal administration against P388/L-PAM(14) for total dose at an optimal dose of 5 mg/kg/injection; format: functional, Mus musculus
P388 [17] = assay: (§4) Compound was evaluated in vivo for antitumor activity after intraperitoneal administration against P388/L-PAM(14) for change in body weight at an optimal dose of 5 mg/kg/injection; format: functional, Mus musculus
P388 [18] = assay: as §3; format: functional, Mus musculus; remark: listed apart in the source
P388 [19] = assay: Compound was evaluated in vivo for antitumor activity after intraperitoneal administration against P388 (1313) for total dose at an optimal dose of 5 mg/kg/injection; format: functional, Mus musculus
P388 [20] = assay: as §1; format: functional, Mus musculus; remark: listed apart in the source
P388 [21] = assay: as §4; format: functional, Mus musculus; remark: listed apart in the source
P388 [22] = assay: as §2; format: functional; conditions: Mus musculus, P388, ip; remark: listed apart in the source
P388 [23] = assay: Compound was evaluated in vivo for antitumor activity after intraperitoneal administration against P388 (1303) for total dose at an optimal dose of 5 mg/kg/injection; format: functional, Mus musculus
L1210 = assay: Inhibitory activity against L1210 cell growth; format: functional, cell-based; conditions: Mus musculus
Procedure, shortened: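 L1210 cells were grown in RPMI 1640 with 2 mM glutamine and 20% heat-inactivated horse serum at 37 °C under 5% CO2. Drug was added in DMSO (0.5% final) to exponential cells seeded at 0.8×10^5 cells/mL. Coulter counts were done in triplicate at 48 h. IC50 was taken from a regression of probit % growth inhibition against log dose, from one experiment.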

P388 [24] = assay: (§5) Compound was evaluated in vivo for antitumor activity after intraperitoneal administration against P388 (1303) for change in body weight at an optimal dose of 1 mg/kg/injection; format: functional, Mus musculus
P388 [25] = assay: (§6) Compound was evaluated in vivo for antitumor activity after intraperitoneal administration against P388 (1303) for % increase in life span at an optimal dose of 1 mg/kg/injection; format: functional; conditions: Mus musculus, P388, ip
P388 [26] = assay: (§7) Compound was evaluated in vivo for antitumor activity after intraperitoneal administration against P388 (1303) for median day of death at an optimal dose of 1 mg/kg/injection; format: functional, Mus musculus
P388 [27] = assay: as §5; format: functional, Mus musculus; remark: listed apart in the source
P388 [28] = assay: as §6; format: functional; conditions: Mus musculus, P388, ip; remark: listed apart in the source
P388 [29] = assay: as §7; format: functional, Mus musculus; remark: listed apart in the source
P388 [30] = assay: (§8) Compound was evaluated in vivo for antitumor activity after intraperitoneal administration against P388 (1303) for mortality range at an optimal dose of 1 mg/kg/injection; format: functional, Mus musculus
P388 [31] = assay: (§9) Compound was evaluated in vivo for antitumor activity after intraperitoneal administration against P388 (1303) for tumor free survivors at an optimal dose of 1 mg/kg/injection; format: functional, Mus musculus
P388 [32] = assay: Compound was evaluated in vivo for antitumor activity after intraperitoneal administration against P388/L-PAM for total dose at an optimal dose of 1 mg/kg/injection; format: functional, Mus musculus
P388 [33] = assay: as §8; format: functional, Mus musculus; remark: listed apart in the source
P388 [34] = assay: as §9; format: functional, Mus musculus; remark: listed apart in the source
P388 [35] = assay: Compound was evaluated in vivo for antitumor activity after intraperitoneal administration against P388 (1303) for total dose at an optimal dose of 1 mg/kg/injection; format: functional, Mus musculus
Mus musculus [36] = assay: Compound was evaluated in vivo for antitumor activity against colon adenocarcinoma after injecting the compound intraperitoneally for optimal dose; format: functional
Mus musculus [37] = assay: Compound was evaluated in vivo for antitumor activity against colon adenocarcinoma after injecting the compound intraperitoneally for median tumor burden; format: functional
Mus musculus [38] = assay: Compound was evaluated in vivo for antitumor activity against colon adenocarcinoma after injecting the compound intraperitoneally for percent T/C; format: functional
Mus musculus [39] = assay: Compound was evaluated in vivo for antitumor activity against colon adenocarcinoma after injecting the compound intraperitoneally for total dose.; format: functional
Mus musculus [40] = assay: Compound was evaluated in vivo for antitumor activity against colon adenocarcinoma after injecting the compound intraperitoneally for toxicity related death.; format: functional

N[C@@H](Cc1ccc(N(CCCl)CCCl)cc1)C(=O)O [MELPHALAN]
Median day of death (P388 [1]): 15 | Mortality (P388 [2]): 31 days | Survivors (P388 [3]): 0 | Median day of death (P388 [4]): 24 | Change in body weight (P388 [5]): 0.1 g mouse-1 | ILS at 5 mg/kg (P388 [6]): 118% | Mortality (P388 [7]): 34 days | ILS at 5 mg/kg (P388 [8]): 14% | Median day of death (P388 [9]): 16 | Change in body weight (P388 [10]): 0.6 g mouse-1 | ILS at 1 mg/kg (P388 [11]): 15% | Survivors (P388 [12]): 0 | Mortality (P388 [13]): 34 days | Total dose (P388 [14]): 5 mg/kg | Survivors (P388 [15]): 0 | Total dose (P388 [16]): 5 mg/kg | Change in body weight (P388 [17]): 0 g mouse-1 | Survivors (P388 [18]): 0 | Total dose (P388 [19]): 5 mg/kg | Mortality (P388 [20]): 19 days | Change in body weight (P388 [21]): 0.4 g mouse-1 | ILS at 5 mg/kg (P388 [22]): 121% | Total dose (P388 [23]): 5 mg/kg

COC1=CC(=O)c2ncnc(OCCOCCOCCO)c2C1=O
IC50 (L1210): > 10 µg/mL and > 29.6 µM

COC(=O)C(Nc1ncnc2c1C(=O)C(OC)=CC2=O)C(C)C (configuration not stated)
IC50 (L1210): 0.825 µg/mL and 2.59 µM

COc1cccc2c1C(=O)c1c(O)c3c(c(O)c1C2=O)C[C@@](O)(C(=O)CO)C[C@@H]3O[C@H]1C[C@H](N)[C@H](O)[C@H](C)O1 [DOXORUBICIN]
IC50 (L1210): 0.028 µg/mL and 48 nM

CCN(CC)CCCC(C)Nc1ncnc2c1C(=O)C(OC)=CC2=O (configuration not stated)
IC50 (L1210): 0.435 µg/mL and 1.26 µM

CN(C)CCCNc1ncnc2c1C(=O)C(N1CCCCC1)=CC2=O
IC50 (L1210): 0.406 µg/mL and 1.17 µM

COC1=CC(=O)c2ncnc(NCCCN(C)C)c2C1=O
IC50 (L1210): 0.501 µg/mL and 1.73 µM

COC(=O)CNc1ncnc2c1C(=O)C(OC)=CC2=O
IC50 (L1210): 1.2 µg/mL and 4.26 µM

COC(=O)C(CC(C)C)NC(=O)C(CC(C)C)Nc1ncnc2c1C(=O)C(OC)=CC2=O (configuration not stated)
IC50 (L1210): 0.581 µg/mL and 1.3 µM

COc1cccc2c1C(=O)c1c(O)c3c(c(O)c1C2=O)C[C@@](O)(C(C)=O)C[C@@H]3O[C@H]1C[C@H](N)[C@H](O)[C@H](C)O1 [DAUNORUBICIN]
Change in body weight (P388 [24]): 1.4 g mouse-1 | ILS at 1 mg/kg (P388 [25]): 79% | Median day of death (P388 [26]): 18 | Change in body weight (P388 [27]): 0.3 g mouse-1 | ILS at 1 mg/kg (P388 [28]): 63% | Median day of death (P388 [29]): 19.5 | Mortality (P388 [30]): 27 days | Survivors (P388 [31]): 0 | Total dose (P388 [32]): 4 mg/kg | Mortality (P388 [33]): 20 days | Survivors (P388 [34]): 0 | Total dose (P388 [35]): 4 mg/kg

COC1=CC(=O)c2ncnc(NCCCN(C)CCCNc3ncnc4c3C(=O)C(OC)=CC4=O)c2C1=O
IC50 (L1210): 1250 nM

CCN(CC)CCCNc1ncnc2c1C(=O)C(OC)=CC2=O
IC50 (L1210): 0.393 µg/mL and 1.24 µM

CCN(CC)CCNc1ncnc2c1C(=O)C(OC)=CC2=O
IC50 (L1210): 0.281 µg/mL and 898 nM

COC1=CC(=O)c2ncnc(NCCN(C)C)c2C1=O
IC50 (L1210): 0.316 µg/mL and 1.14 µM

COC1=CC(=O)c2ncnc(NCCO)c2C1=O
IC50 (L1210): 1.78 µg/mL and 7.13 µM

CN(CCCNc1ncnc2c1C(=O)C(N1CC1)=C(N1CC1)C2=O)CCCNc1ncnc2c1C(=O)C(N1CC1)=C(N1CC1)C2=O
IC50 (L1210): 4.8 nM

O=c1[nH]cc(F)c(=O)[nH]1 [FLUOROURACIL]
Optimal dose (Mus musculus [36]): 70 mg/kg | Tumor burden (Mus musculus [37]): 60 mg | T/C (Mus musculus [38]): 14% | Total dose (Mus musculus [39]): 140 mg/kg | Toxicity (Mus musculus [40]): 0

CCCC(=O)OCCNc1ncnc2c1C(=O)C(OC)=CC2=O
IC50 (L1210): 0.85 µg/mL and 2.66 µM

COC1=CC(=O)c2ncnc(NCCCn3cnc4c(N)ncnc43)c2C1=O
IC50 (L1210): > 10 µg/mL and > 24.6 µM

O=C1C(N2CC2)=C(N2CC2)C(=O)c2ncncc21
IC50 (L1210): 80 nM
